Measured values reported in ChEMBL document CHEMBL3046625, “Herbicidal and Fungicidal Activities of Lactones in Kava (Piper methysticum)” (2006).

Tests used:
Format in all cases: functional
Trichoderma viride [1] = test: Antifungal activity against Hypocrea rufa assessed as growth inhibition at 10 ppm after 4 days relative to untreated control; conditions: 96 h, read-out: GI
Procedure, shortened: (§1)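 Fungal cultures kept on potato dextrose agar (PDA) and subcultured on fresh medium for 3 days before testing. PDA plates held kava lactones dissolved in water at 10 or 50 ppm. Plates were inoculated with plugs from the actively growing fungal margin and incubated at 25 °C for 4 days. Distilled-water controls. Completely randomized design, at least three replicates, ANOVA.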

Echinochloa crus-galli [2] = test: Herbicidal activity against Echinochloa crus-galli (barnyard grass) assessed as inhibition of shoot length at 1 ppm relative to untreated control
Procedure, shortened: (§2)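 Pure reference kava lactones diluted to 1 and 10 ppm. Seeds were sterilized in 1% sodium hypochlorite for 30 min and rinsed in distilled water; germination >80%. Five replicates were incubated at 25 °C, 4000 lx, 8/16 h day/night, 75% humidity. Distilled-water controls. After 7 days, germinated seeds were counted and shoot and root lengths measured.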

Echinochloa crus-galli [3] = test: Herbicidal activity against Echinochloa crus-galli (barnyard grass) assessed as inhibition of germination at 10 ppm relative to untreated control; procedure, shortened: as §2
Echinochloa crus-galli [4] = test: Herbicidal activity against Echinochloa crus-galli (barnyard grass) assessed as inhibition of germination at 1 ppm relative to untreated control; procedure, shortened: as §2
Lactuca sativa [5] = test: Herbicidal activity against Lactuca sativa cv. Great Lakes 366 (lettuce) assessed as inhibition of root length at 10 ppm relative to untreated control; procedure, shortened: as §2
Lactuca sativa [6] = test: Herbicidal activity against Lactuca sativa cv. Great Lakes 366 (lettuce) assessed as inhibition of root length at 1 ppm relative to untreated control; procedure, shortened: as §2
Lactuca sativa [7] = test: Herbicidal activity against Lactuca sativa cv. Great Lakes 366 (lettuce) assessed as inhibition of shoot length at 10 ppm relative to untreated control; procedure, shortened: as §2
Lactuca sativa [8] = test: Herbicidal activity against Lactuca sativa cv. Great Lakes 366 (lettuce) assessed as inhibition of shoot length at 1 ppm relative to untreated control; procedure, shortened: as §2
Lactuca sativa [9] = test: Herbicidal activity against Lactuca sativa cv. Great Lakes 366 (lettuce) assessed as inhibition of germination at 10 ppm relative to untreated control; procedure, shortened: as §2
Lactuca sativa [10] = test: Herbicidal activity against Lactuca sativa cv. Great Lakes 366 (lettuce) assessed as inhibition of germination at 1 ppm relative to untreated control; procedure, shortened: as §2
Fusarium solani [11] = test: Antifungal activity against Fusarium solani assessed as growth inhibition at 10 ppm after 4 days relative to untreated control; conditions: 96 h, read-out: GI; procedure, shortened: as §1
[12] = test system: Colletotrichum gloeosporioides; test: Antifungal activity against Colletotrichum gloeosporioides assessed as growth inhibition at 50 ppm after 4 days relative to untreated control; conditions: 96 h, read-out: GI; procedure, shortened: as §1
[13] = test system: Colletotrichum gloeosporioides; test: Antifungal activity against Colletotrichum gloeosporioides assessed as growth inhibition at 10 ppm after 4 days relative to untreated control; conditions: 96 h, read-out: GI; procedure, shortened: as §1
Echinochloa crus-galli [14] = test: Herbicidal activity against Echinochloa crus-galli (barnyard grass) assessed as inhibition of root length at 10 ppm relative to untreated control; procedure, shortened: as §2
Echinochloa crus-galli [15] = test: Herbicidal activity against Echinochloa crus-galli (barnyard grass) assessed as inhibition of root length at 1 ppm relative to untreated control; procedure, shortened: as §2
Echinochloa crus-galli [16] = test: Herbicidal activity against Echinochloa crus-galli (barnyard grass) assessed as inhibition of shoot length at 10 ppm relative to untreated control; procedure, shortened: as §2
Trichoderma viride [17] = test: Antifungal activity against Hypocrea rufa assessed as growth inhibition at 50 ppm after 4 days relative to untreated control; conditions: 96 h, read-out: GI; procedure, shortened: as §1
Fusarium oxysporum [18] = test: Antifungal activity against Fusarium oxysporum assessed as growth inhibition at 50 ppm after 4 days relative to untreated control; conditions: 96 h, read-out: GI; procedure, shortened: as §1
Fusarium oxysporum [19] = test: Antifungal activity against Fusarium oxysporum assessed as growth inhibition at 10 ppm after 4 days relative to untreated control; conditions: 96 h, read-out: GI; procedure, shortened: as §1
Fusarium solani [20] = test: Antifungal activity against Fusarium solani assessed as growth inhibition at 50 ppm after 4 days relative to untreated control; conditions: 96 h, read-out: GI; procedure, shortened: as §1

COc1cc(/C=C/c2ccccc2)oc(=O)c1 [DESMETHOXYYANGONIN]
inhibition of growth at 10 ppm (Trichoderma viride [1]): 0% | inhibition at 1 ppm (Echinochloa crus-galli [2]): 31.7% | inhibition at 10 ppm (Echinochloa crus-galli [3]): 60% | inhibition at 1 ppm (Echinochloa crus-galli [4]): 43.3% | inhibition at 10 ppm (Lactuca sativa [5]): 63.3% | inhibition at 1 ppm (Lactuca sativa [6]): 50.3% | inhibition at 10 ppm (Lactuca sativa [7]): 82.4% | inhibition at 1 ppm (Lactuca sativa [8]): 74.9% | inhibition at 10 ppm (Lactuca sativa [9]): 59.2% | inhibition at 1 ppm (Lactuca sativa [10]): 48.1% | inhibition of growth at 10 ppm (Fusarium solani [11]): 27.4% | inhibition of growth at 50 ppm [12]: 22.2% | inhibition of growth at 10 ppm [13]: 0% | inhibition at 10 ppm (Echinochloa crus-galli [14]): 51.3% | inhibition at 1 ppm (Echinochloa crus-galli [15]): 46.4% | inhibition at 10 ppm (Echinochloa crus-galli [16]): 59.9% | inhibition of growth at 50 ppm (Trichoderma viride [17]): 0% | inhibition of growth at 50 ppm (Fusarium oxysporum [18]): 24.6% | inhibition of growth at 10 ppm (Fusarium oxysporum [19]): 11.6% | inhibition of growth at 50 ppm (Fusarium solani [20]): 33.9%

COc1ccc(/C=C/c2cc(OC)cc(=O)o2)cc1 [YANGONIN]
inhibition at 1 ppm (Echinochloa crus-galli [2]): 53.1% | inhibition at 10 ppm (Echinochloa crus-galli [3]): 56.7% | inhibition at 1 ppm (Echinochloa crus-galli [4]): 56.7% | inhibition at 10 ppm (Lactuca sativa [5]): 68% | inhibition at 1 ppm (Lactuca sativa [6]): 36.1% | inhibition at 10 ppm (Lactuca sativa [7]): 78.6% | inhibition at 1 ppm (Lactuca sativa [8]): 63.1% | inhibition at 10 ppm (Lactuca sativa [9]): 59.2% | inhibition at 1 ppm (Lactuca sativa [10]): 44.4% | inhibition of growth at 50 ppm [12]: 0% | inhibition at 10 ppm (Echinochloa crus-galli [14]): 43.8% | inhibition at 1 ppm (Echinochloa crus-galli [15]): 42.9% | inhibition at 10 ppm (Echinochloa crus-galli [16]): 58.2% | inhibition of growth at 50 ppm (Trichoderma viride [17]): 0% | inhibition of growth at 50 ppm (Fusarium oxysporum [18]): 39.1% | inhibition of growth at 50 ppm (Fusarium solani [20]): 41.9%

COC1=CC(=O)O[C@@H](/C=C/c2ccccc2)C1 [KAVAIN]
inhibition of growth at 10 ppm (Trichoderma viride [1]): 0% | inhibition at 10 ppm (Echinochloa crus-galli [3]): 46.7% | inhibition at 1 ppm (Echinochloa crus-galli [4]): 46.7% | inhibition at 10 ppm (Lactuca sativa [5]): 62.6% | inhibition at 1 ppm (Lactuca sativa [6]): 59.9% | inhibition at 10 ppm (Lactuca sativa [7]): 86.1% | inhibition at 1 ppm (Lactuca sativa [8]): 75.9% | inhibition at 10 ppm (Lactuca sativa [9]): 59.2% | inhibition at 1 ppm (Lactuca sativa [10]): 51.9% | inhibition of growth at 10 ppm (Fusarium solani [11]): 29% | inhibition of growth at 50 ppm [12]: 0% | inhibition of growth at 10 ppm [13]: 0% | inhibition at 10 ppm (Echinochloa crus-galli [14]): 46.9% | inhibition at 1 ppm (Echinochloa crus-galli [15]): 39.7% | inhibition at 10 ppm (Echinochloa crus-galli [16]): 47.6% | inhibition of growth at 50 ppm (Trichoderma viride [17]): 0% | inhibition of growth at 50 ppm (Fusarium oxysporum [18]): 17.4% | inhibition of growth at 10 ppm (Fusarium oxysporum [19]): 0% | inhibition of growth at 50 ppm (Fusarium solani [20]): 29%

COC1=CC(=O)O[C@@H](CCc2ccccc2)C1 [DIHYDROKAWAIN]
inhibition of growth at 10 ppm (Trichoderma viride [1]): 0% | inhibition at 1 ppm (Echinochloa crus-galli [2]): 56.6% | inhibition at 10 ppm (Echinochloa crus-galli [3]): 50% | inhibition at 1 ppm (Echinochloa crus-galli [4]): 46.7% | inhibition at 10 ppm (Lactuca sativa [5]): 15.6% | inhibition at 10 ppm (Lactuca sativa [7]): 74.3% | inhibition at 10 ppm (Lactuca sativa [9]): 25.9% | inhibition of growth at 10 ppm (Fusarium solani [11]): 0% | inhibition of growth at 50 ppm [12]: 33.3% | inhibition of growth at 10 ppm [13]: 0% | inhibition at 10 ppm (Echinochloa crus-galli [14]): 58.9% | inhibition at 1 ppm (Echinochloa crus-galli [15]): 53.1% | inhibition at 10 ppm (Echinochloa crus-galli [16]): 61.2% | inhibition of growth at 50 ppm (Trichoderma viride [17]): 16.2% | inhibition of growth at 50 ppm (Fusarium oxysporum [18]): 21.7% | inhibition of growth at 10 ppm (Fusarium oxysporum [19]): 10.1% | inhibition of growth at 50 ppm (Fusarium solani [20]): 38.7%

COC1=CC(=O)O[C@@H](/C=C/c2ccc3c(c2)OCO3)C1 [METHYSTICIN]
inhibition of growth at 10 ppm (Trichoderma viride [1]): 0% | inhibition at 1 ppm (Echinochloa crus-galli [2]): 55% | inhibition at 10 ppm (Echinochloa crus-galli [3]): 60% | inhibition at 1 ppm (Echinochloa crus-galli [4]): 50% | inhibition at 10 ppm (Lactuca sativa [5]): 53.1% | inhibition at 1 ppm (Lactuca sativa [6]): 61.2% | inhibition at 10 ppm (Lactuca sativa [7]): 73.3% | inhibition at 1 ppm (Lactuca sativa [8]): 71.1% | inhibition at 10 ppm (Lactuca sativa [9]): 55.6% | inhibition at 1 ppm (Lactuca sativa [10]): 48.1% | inhibition of growth at 10 ppm (Fusarium solani [11]): 37.1% | inhibition of growth at 50 ppm [12]: 0% | inhibition of growth at 10 ppm [13]: 0% | inhibition at 10 ppm (Echinochloa crus-galli [14]): 83.9% | inhibition at 1 ppm (Echinochloa crus-galli [15]): 75.4% | inhibition at 10 ppm (Echinochloa crus-galli [16]): 56% | inhibition of growth at 50 ppm (Trichoderma viride [17]): 0% | inhibition of growth at 50 ppm (Fusarium oxysporum [18]): 36.2% | inhibition of growth at 10 ppm (Fusarium oxysporum [19]): 11.6% | inhibition of growth at 50 ppm (Fusarium solani [20]): 33.9%

COC1=CC(=O)O[C@@H](CCc2ccc3c(c2)OCO3)C1 [DIHYDROMETHYSTICIN]
inhibition of growth at 10 ppm (Trichoderma viride [1]): 0% | inhibition at 1 ppm (Echinochloa crus-galli [2]): 48.6% | inhibition at 10 ppm (Echinochloa crus-galli [3]): 56.7% | inhibition at 1 ppm (Echinochloa crus-galli [4]): 50% | inhibition at 10 ppm (Lactuca sativa [5]): 74.8% | inhibition at 10 ppm (Lactuca sativa [7]): 76.5% | inhibition at 10 ppm (Lactuca sativa [9]): 89.9% | inhibition of growth at 10 ppm (Fusarium solani [11]): 40.3% | inhibition of growth at 50 ppm [12]: 27.8% | inhibition of growth at 10 ppm [13]: 0% | inhibition at 10 ppm (Echinochloa crus-galli [14]): 48.2% | inhibition at 1 ppm (Echinochloa crus-galli [15]): 32.1% | inhibition at 10 ppm (Echinochloa crus-galli [16]): 55.6% | inhibition of growth at 50 ppm (Trichoderma viride [17]): 0% | inhibition of growth at 50 ppm (Fusarium oxysporum [18]): 31.9% | inhibition of growth at 10 ppm (Fusarium oxysporum [19]): 18.8% | inhibition of growth at 50 ppm (Fusarium solani [20]): 48.4%
